Assay results from ChEMBL document CHEMBL1159038, “Synthetic studies on selective adenosine A2A receptor antagonists: synthesis and structure-activity relationships of novel benzofuran derivatives” (Bioorg Med Chem Lett, 2010).

Assays:
[1] = target: Adenosine receptor A2a (Homo sapiens) (UniProt P29274); assay: Inhibition of [3H]CGS21680 binding to human adenosine A2A receptor at 0.01 umol/L by scintillation counting
Summary of the method: (§1)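 Membranes from cells transfected with human A2A receptor, diluted 20-fold in 50 mmol/L Tris pH 7.4 with 120 mmol/L NaCl, 5 mmol/L KCl, 10 mmol/L MgCl2, 2 mmol/L CaCl2 and 2 U/mL adenosine deaminase. Incubated with [3H]CGS21680 (final 75 nmol/L) and test drug, 25 °C for 90 min. Filtered through 0.5% polyethyleneimine-treated filters, then scintillation counted. Nonspecific binding with 50 µmol/L NECA. Triplicate average.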

[2] = target: Adenosine receptor A2a (Homo sapiens) (UniProt P29274); assay: Inhibition of [3H]CGS21680 binding to human adenosine A2A receptor at 0.1 umol/L by scintillation counting; summary of the method: as §1
[3] = target: Adenosine receptor A2a (Homo sapiens) (UniProt P29274); assay: Inhibition of [3H]CGS21680 binding to human adenosine A2A receptor at 1 umol/L by scintillation counting; summary of the method: as §1
Mus musculus = assay: Antiparkinsonian effect in mouse assessed as inhibition of CGS-21680-induced catalepsy at 10 mg/kg, po; format: functional
Summary of the method: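 Compounds were given orally at 10 mg/kg to mice. Catalepsy was induced with CGS, and inhibition of catalepsy is expressed as %.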

[4] = Intrinsic clearance in rat liver microsomes; format: ADME, Microsome
Summary of the method: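 Rat liver microsomal incubations gave the apparent intrinsic clearance (CL_int). This was corrected for the free fraction of compound in the incubation to give CL_int/f_m.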

[5] = target: T1, Adenosine receptor A1 (Homo sapiens) (UniProt P30542); assay: Antagonist activity at human adenosine A1 receptor at 1 umol/L; format: functional
T1 sequence (whole entry): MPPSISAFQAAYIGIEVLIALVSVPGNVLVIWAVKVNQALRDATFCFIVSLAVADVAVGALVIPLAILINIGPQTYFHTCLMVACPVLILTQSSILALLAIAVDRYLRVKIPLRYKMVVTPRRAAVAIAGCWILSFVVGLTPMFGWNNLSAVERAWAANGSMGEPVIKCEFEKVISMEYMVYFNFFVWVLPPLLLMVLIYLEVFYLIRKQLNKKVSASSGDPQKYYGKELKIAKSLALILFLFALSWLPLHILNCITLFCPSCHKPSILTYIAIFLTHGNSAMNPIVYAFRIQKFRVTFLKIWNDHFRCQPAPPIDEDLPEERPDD

[6] = target: T1, Adenosine receptor A1 (Homo sapiens); assay: Antagonist activity at human adenosine A1 receptor at 10 umol/L; format: functional
[7] = target: T2, Adenosine receptor A2b (Homo sapiens) (UniProt P29275); assay: Antagonist activity at human adenosine A2B receptor at 1 umol/L; format: functional
T2 sequence (whole entry): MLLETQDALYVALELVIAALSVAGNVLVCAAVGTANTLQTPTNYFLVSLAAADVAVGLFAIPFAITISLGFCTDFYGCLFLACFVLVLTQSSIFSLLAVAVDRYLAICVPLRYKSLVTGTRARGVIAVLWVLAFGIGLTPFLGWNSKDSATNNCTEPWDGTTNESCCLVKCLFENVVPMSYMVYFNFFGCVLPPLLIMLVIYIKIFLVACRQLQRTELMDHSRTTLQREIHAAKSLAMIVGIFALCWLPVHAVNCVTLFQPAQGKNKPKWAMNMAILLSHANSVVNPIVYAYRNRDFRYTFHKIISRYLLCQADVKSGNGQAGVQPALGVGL

[8] = target: T2, Adenosine receptor A2b (Homo sapiens); assay: Antagonist activity at human adenosine A2B receptor at 10 umol/L; format: functional

Chain of Adenosine receptor A2a (Homo sapiens) (P29274 whole entry): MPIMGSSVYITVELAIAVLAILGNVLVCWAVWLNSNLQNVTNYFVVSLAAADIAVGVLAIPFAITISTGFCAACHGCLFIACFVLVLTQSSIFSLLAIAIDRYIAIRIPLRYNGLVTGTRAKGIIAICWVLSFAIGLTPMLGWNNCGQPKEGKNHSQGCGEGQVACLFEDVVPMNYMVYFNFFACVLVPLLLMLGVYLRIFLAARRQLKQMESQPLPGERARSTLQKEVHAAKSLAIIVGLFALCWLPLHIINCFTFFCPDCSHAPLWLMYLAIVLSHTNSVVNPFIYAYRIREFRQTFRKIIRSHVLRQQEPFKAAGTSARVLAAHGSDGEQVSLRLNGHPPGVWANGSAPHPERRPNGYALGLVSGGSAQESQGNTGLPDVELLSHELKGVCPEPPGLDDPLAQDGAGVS

Compound	inhibition [1] [%]	inhibition [2] [%]	inhibition [3] [%]	inhibition in vivo at 10 mg/kg (Mus musculus) [%]	CLint scaled [4] [mL/min/kg]	inhibition [5] [%]	inhibition [6] [%]	inhibition [7] [%]	inhibition [8] [%]
COc1ccc(-c2ccccc2)c2cc(C(=O)Nc3ccc(F)cc3)oc12	13	49	67	–	–	–	–	–	–
COc1ccc(-c2ccccc2)c2cc(C(=O)Nc3ccc(Cn4ccnc4)cc3)sc12	25	20	–	–	–	–	–	–	–
COc1ccc(-c2ccccc2)c2cc(NC(C)=O)oc12	62	91	–	28	–	–	–	–	–
COc1ccc(-c2csc(-c3ccc(C)nc3)n2)c2cc(C(=O)Nc3ccc(Cn4ccnc4)cc3)oc12	12	23	20	–	–	–	–	–	–
COC(=O)Nc1cc2c(-c3ccccc3)ccc(OC)c2o1	28	85	–	86	–	–	–	–	–
COc1ccc(-c2ccccc2)c2cc(C(=O)Nc3ccc(Cn4ccnc4)cc3)oc12	24	64	95	12	2600	9	10	1	1
COc1ccc(-c2csc(-c3ccc(C)nc3)n2)c2cc(C(=O)Nc3ccc(F)cc3)oc12	17	6	4	–	–	–	–	–	–
COc1ccc(-c2ccccc2)c2cc(NC(=O)Oc3ccc(F)cc3)oc12	11	32	–	–	–	–	–	–	–
COC(=O)c1ccc(OC)c2oc(C(=O)Nc3ccccc3)cc12	6	49	86	–	758	–	–	–	–
COc1ccc(-c2ccccc2)c2cc(C(=O)Nc3ccncc3)sc12	11	31	–	–	–	–	–	–	–
COc1ccc(-c2ccc(OC)c3oc(C(=O)Nc4ccc(Cn5ccnc5)cc4)cc23)cc1	24	63	90	54	–	-4	–	–	4
COC(=O)c1ccc(OC)c2oc(C(=O)Nc3ccc(Cl)cc3)cc12	1	43	77	–	–	–	–	–	–
COc1ccc(NC(=O)c2cc3c(-c4csc(-c5ccccc5)n4)ccc(OC)c3o2)cc1	6	11	–	–	–	–	–	–	–
COc1ccc(-c2ccccc2)c2cc(NC(=O)Oc3ccccc3)oc12	23	65	–	34	–	–	–	–	–
COc1ccc(-c2ccccc2)c2cc(C(=O)Nc3ccncc3)oc12	–	–	100	40	580	20	77	21	58
COC(=O)c1ccc(OC)c2oc(C(=O)Nc3ccc(Cn4ccnc4)cc3)cc12	40	80	98	0	–	–	–	–	–
CNC(=O)c1cc2c(-c3ccccc3)ccc(OC)c2o1	57	88	–	18	–	–	–	–	–
CCOC(=O)c1ccc(-c2ccc(OC)c3oc(C(=O)Nc4ccccc4)cc23)cc1	–	-2	-8	–	–	–	–	–	–
COc1ccc(-c2ccc(Cl)cc2)c2cc(C(=O)Nc3ccncc3)oc12	18	28	–	–	–	–	–	–	–
COc1ccc(-c2ccc(Cl)cc2)c2cc(C(=O)Nc3ccc(Cn4ccnc4)cc3)oc12	8	33	–	–	–	–	–	–	–
COC(=O)c1ccc(OC)c2oc(C(=O)Nc3cccc(F)c3)cc12	14	58	86	48	–	–	–	–	–
COc1ccc(-c2ccccc2)c2cc(NC(=O)Nc3ccc(F)cc3)oc12	22	37	–	–	–	–	–	–	–
COC(=O)c1ccc(OC)c2oc(C(=O)Nc3ccc(OC)cc3)cc12	–	53	91	–	–	–	–	–	–
COc1ccc(-c2ccccc2)c2cc(C(=O)Nc3c(Cl)cncc3Cl)oc12	83	101	–	74	–	–	–	–	–
COc1ccc(-c2ccccc2)c2cc(C(=O)NN3CCOCC3)oc12	39	81	103	78	20.3	37	82	81	98
COc1ccc(-c2csc(C)n2)c2cc(C(=O)Nc3ccc(F)cc3)oc12	1	15	60	–	–	–	–	–	–
